From ChEMBL document CHEMBL1135580, “6,7-Dihydro-2-benzothiophen-4(5H)-ones: a novel class of GABA-A alpha5 receptor inverse agonists” (J Med Chem, 2002)

Key:
[1] = target: T1, Gamma-aminobutyric acid receptor subunit alpha-5 (Homo sapiens) (UniProt P31644); assay: Selectivity for GABA-A receptor alpha-5 subunit binding over alpha-1,2,3 when co-expressed with beta-3 and gamma-2
T1 sequence (whole entry): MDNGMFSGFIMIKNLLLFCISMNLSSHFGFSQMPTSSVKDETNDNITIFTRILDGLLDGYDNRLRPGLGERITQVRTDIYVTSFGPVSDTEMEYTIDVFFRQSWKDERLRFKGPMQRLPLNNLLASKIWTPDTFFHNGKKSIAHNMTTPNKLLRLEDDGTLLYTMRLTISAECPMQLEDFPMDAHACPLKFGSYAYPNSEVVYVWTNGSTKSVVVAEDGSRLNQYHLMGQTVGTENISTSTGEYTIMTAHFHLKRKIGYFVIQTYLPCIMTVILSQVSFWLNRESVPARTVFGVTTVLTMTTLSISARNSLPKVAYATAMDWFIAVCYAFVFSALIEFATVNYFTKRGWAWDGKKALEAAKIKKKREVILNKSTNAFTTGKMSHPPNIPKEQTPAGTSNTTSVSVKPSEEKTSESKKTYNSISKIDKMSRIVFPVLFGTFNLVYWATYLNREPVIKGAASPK
Outline: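 Ratio of binding affinity for α5 over α1, α2 and α3. Each affinity comes from [³H]Ro15-1788 displacement at recombinant human receptors, with Ki as the geometric mean of three independent determinations.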

[2] = target: T2, GABA-A receptor; alpha-1/beta-3/gamma-2 (Homo sapiens, UniProt P14867+P18507+P28472); assay: Displacement of [3H]- Ro 15-1788 binding from human GABA-A receptor alpha-1-beta-3-gamma-2 subunits; type: protein-complex assay
T2 sequence (P14867 whole entry): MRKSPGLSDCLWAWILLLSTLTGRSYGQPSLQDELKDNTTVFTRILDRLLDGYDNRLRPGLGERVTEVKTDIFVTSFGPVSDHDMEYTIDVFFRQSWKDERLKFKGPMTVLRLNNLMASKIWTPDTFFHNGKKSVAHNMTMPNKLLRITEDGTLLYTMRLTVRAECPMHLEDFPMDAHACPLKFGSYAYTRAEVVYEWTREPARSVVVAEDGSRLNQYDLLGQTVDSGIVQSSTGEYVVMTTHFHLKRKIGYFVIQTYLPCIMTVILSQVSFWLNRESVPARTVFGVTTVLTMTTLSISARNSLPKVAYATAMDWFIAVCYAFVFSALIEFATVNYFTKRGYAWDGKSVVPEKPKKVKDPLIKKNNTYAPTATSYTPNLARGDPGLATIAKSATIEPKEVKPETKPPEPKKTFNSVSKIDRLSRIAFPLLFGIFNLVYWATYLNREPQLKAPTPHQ
T2 sequence (P18507 whole entry): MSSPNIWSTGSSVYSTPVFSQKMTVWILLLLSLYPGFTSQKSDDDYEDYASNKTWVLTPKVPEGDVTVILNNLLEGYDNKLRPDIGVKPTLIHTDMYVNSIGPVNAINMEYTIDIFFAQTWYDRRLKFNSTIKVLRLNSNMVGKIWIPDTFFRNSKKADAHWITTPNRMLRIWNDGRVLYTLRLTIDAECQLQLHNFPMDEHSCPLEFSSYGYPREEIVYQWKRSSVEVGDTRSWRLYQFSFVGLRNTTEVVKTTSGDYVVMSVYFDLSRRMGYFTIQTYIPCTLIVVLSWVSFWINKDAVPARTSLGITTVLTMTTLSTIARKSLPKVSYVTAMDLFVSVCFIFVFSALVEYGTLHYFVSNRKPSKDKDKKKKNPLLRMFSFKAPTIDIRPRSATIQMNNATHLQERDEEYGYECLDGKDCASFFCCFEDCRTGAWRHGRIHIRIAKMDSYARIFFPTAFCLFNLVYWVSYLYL
T2 sequence (P28472 whole entry): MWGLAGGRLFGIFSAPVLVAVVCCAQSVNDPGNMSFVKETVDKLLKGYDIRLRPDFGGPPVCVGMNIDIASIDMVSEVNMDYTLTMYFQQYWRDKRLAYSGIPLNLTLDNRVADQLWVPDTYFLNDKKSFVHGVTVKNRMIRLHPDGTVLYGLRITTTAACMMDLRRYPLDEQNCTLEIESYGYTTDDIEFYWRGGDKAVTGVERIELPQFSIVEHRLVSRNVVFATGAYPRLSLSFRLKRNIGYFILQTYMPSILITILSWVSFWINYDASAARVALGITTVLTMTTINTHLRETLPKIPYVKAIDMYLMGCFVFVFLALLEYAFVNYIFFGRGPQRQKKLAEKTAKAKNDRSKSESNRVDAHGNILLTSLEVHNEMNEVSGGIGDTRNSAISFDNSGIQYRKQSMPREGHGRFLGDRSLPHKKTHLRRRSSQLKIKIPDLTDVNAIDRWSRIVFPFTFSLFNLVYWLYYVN
Outline: (§1)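 Radioligand displacement of [³H]Ro15-1788 from recombinant human GABA-A receptor subtypes. Ki values are the geometric mean ± SEM of three independent determinations.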

[3] = target: T3, GABA-A receptor; alpha-3/beta-3/gamma-2 (Homo sapiens, UniProt P18507+P28472+P34903); assay: Displacement of [3H]- Ro 15-1788 binding from human GABA-A receptor alpha-3-beta-3-gamma-2 subunits; type: protein-complex assay; outline: as §1
T3 sequence (P18507 whole entry): T2 sequence (P18507 whole entry)
T3 sequence (P28472 whole entry): T2 sequence (P28472 whole entry)
T3 sequence (P34903 whole entry): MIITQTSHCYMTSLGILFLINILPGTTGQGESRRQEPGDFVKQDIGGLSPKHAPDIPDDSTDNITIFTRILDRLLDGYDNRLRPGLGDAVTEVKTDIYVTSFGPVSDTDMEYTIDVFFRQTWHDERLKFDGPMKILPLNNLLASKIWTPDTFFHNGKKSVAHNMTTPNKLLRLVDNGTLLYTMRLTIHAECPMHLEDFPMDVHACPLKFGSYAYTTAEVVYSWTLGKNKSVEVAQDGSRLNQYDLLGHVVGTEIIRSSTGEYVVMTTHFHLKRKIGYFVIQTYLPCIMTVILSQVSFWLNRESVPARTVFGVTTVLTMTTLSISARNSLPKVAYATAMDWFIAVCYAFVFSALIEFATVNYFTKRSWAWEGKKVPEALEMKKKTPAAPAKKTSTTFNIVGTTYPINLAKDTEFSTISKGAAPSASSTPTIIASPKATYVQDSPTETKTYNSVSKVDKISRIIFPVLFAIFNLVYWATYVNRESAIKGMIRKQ

[4] = target: T4, GABA-A receptor; alpha-2/beta-3/gamma-2 (Homo sapiens, UniProt P18507+P28472+P47869); assay: Displacement of [3H]- Ro 15-1788 binding from human GABA-A receptor alpha-2-beta-3-gamma-2 subunits; type: protein-complex assay; outline: as §1
T4 sequence (P18507 whole entry): T2 sequence (P18507 whole entry)
T4 sequence (P28472 whole entry): T2 sequence (P28472 whole entry)
T4 sequence (P47869 whole entry): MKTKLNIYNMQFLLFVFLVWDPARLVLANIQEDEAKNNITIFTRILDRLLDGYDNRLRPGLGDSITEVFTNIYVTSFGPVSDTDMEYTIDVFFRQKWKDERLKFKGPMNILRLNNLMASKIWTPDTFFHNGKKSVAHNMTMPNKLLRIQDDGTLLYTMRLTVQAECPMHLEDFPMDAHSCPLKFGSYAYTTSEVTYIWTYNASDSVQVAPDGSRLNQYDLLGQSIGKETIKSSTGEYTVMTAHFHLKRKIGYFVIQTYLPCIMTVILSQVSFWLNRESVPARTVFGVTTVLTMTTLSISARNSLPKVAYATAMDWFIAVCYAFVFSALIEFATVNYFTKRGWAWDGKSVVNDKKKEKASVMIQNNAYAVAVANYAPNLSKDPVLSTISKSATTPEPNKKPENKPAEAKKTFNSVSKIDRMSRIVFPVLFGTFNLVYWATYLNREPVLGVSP

[5] = target: T5, GABA-A receptor; alpha-5/beta-3/gamma-2 (Homo sapiens, UniProt P18507+P28472+P31644); assay: Displacement of [3H]- Ro 15-1788 binding from human GABA-A receptor alpha-5-beta-3-gamma-2 subunits; type: protein-complex assay; outline: as §1
T5 sequence (P18507 whole entry): T2 sequence (P18507 whole entry)
T5 sequence (P28472 whole entry): T2 sequence (P28472 whole entry)
T5 sequence (P31644 whole entry): T1 sequence (whole entry)

[6] = target: T6, GABA-A receptor; alpha-5/beta-3/gamma-2 (Homo sapiens) (UniProt P18507+P28472+P31644); assay: Percentage modulation of GABA EC20 against human GABA-A receptor alpha-5-beta-3-gamma-2 subunits expressed in Xenopus laevis oocytes; type: cell-based; conditions: Oocyte
[7] = target: GABA-A receptor; alpha-1/beta-3/gamma-2 (Homo sapiens) (UniProt P14867+P18507+P28472); assay: Maximum modulation relative to GABA EC20 against human GABA-A receptor alpha-1-beta-3-gamma-2 subunits expressed in mammalian fibroblast L(tk-) cells; type: cell-based
Outline: (§2)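 Whole-cell patch-clamp recording from mammalian fibroblast L(tk-) cells stably expressing GABA-A αxβ3γ2 (x = 1, 2, 3 or 5). Compound modulation of a submaximal (EC20) GABA current was recorded. Maximum modulation came from individually fitted concentration-response curves, at least five per value, given as mean ± SEM.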

[8] = target: GABA-A receptor; alpha-3/beta-3/gamma-2 (Homo sapiens) (UniProt P18507+P28472+P34903); assay: Maximum modulation relative to GABA EC20 against human GABA-A receptor alpha-3-beta-3-gamma-2 subunits expressed in mammalian fibroblast L(tk-) cells; type: cell-based; outline: as §2
[9] = target: GABA-A receptor; alpha-2/beta-3/gamma-2 (Homo sapiens) (UniProt P18507+P28472+P47869); assay: Maximum modulation relative to GABA EC20 against human GABA-A receptor alpha-2-beta-3-gamma-2 subunits expressed in mammalian fibroblast L(tk-) cells; type: cell-based; outline: as §2
[10] = target: T6, GABA-A receptor; alpha-5/beta-3/gamma-2 (Homo sapiens); assay: Maximum modulation relative to GABA EC20 against human GABA-A receptor alpha-5-beta-3-gamma-2 subunits expressed in mammalian fibroblast L(tk-) cells; type: cell-based; outline: as §2

SMILES	Selectivity [1]	Ki [2] [nM]	Ki [3] [nM]	Ki [4] [nM]	Ki [5] [nM]	Efficacy [6] [%]	Efficacy [7] [%]	Efficacy [8] [%]	Efficacy [9] [%]	Efficacy [10] [%]
CCSc1sc(-c2cc[nH]n2)c2c1C(=O)CC(C)(C)C2	10	12	16	16	1.6	–	–	–	–	–
CC1(C)CC(=O)c2c(SSc3nccs3)sc(-c3cc[nH]n3)c2C1	3	4.3	48	19	1.4	-7	–	–	–	–
CC1(C)CC(=O)c2c(SCCO)sc(-c3ccccn3)c2C1	20	3.6	10	5.2	0.5	-39	–	–	–	–
CSc1sc(-c2ccccn2)c2c1C(=O)CC(C)(C)C2	26	45	25	26	1.7	-31	–	–	–	–
CSc1sc(-c2cc[nH]n2)c2c1C(=O)CC(C)(C)C2	13	66	21	56	5.2	-3	–	–	–	–
CSc1sc(-c2cccnc2)c2c1C(=O)CC(C)(C)C2	28	165	33	31	5.8	-40	–	–	–	–
CC(C)Sc1sc(-c2cc[nH]n2)c2c1C(=O)CC(C)(C)C2	6	5	7	12	2	–	–	–	–	–
CSc1sc(-c2ccncc2)c2c1C(=O)CC(C)(C)C2	19	172	35	43	9.1	-20	–	–	–	–
CC1(C)CC(=O)c2c(SCCO)sc(-c3cc[nH]n3)c2C1	11	31	24	21	2.9	–	–	–	–	–
CC1(C)CC(=O)c2c(SCCO)sc(-c3nccs3)c2C1	13	20	20	16	1.6	-38	-21	-3	-1	-51
CSc1sc(-c2nccs2)c2c1C(=O)CC(C)(C)C2	28	61	47	44	2.2	-24	–	–	–	–
CCc1c(C(=O)OC)ncc2[nH]c3cc(OC)c(OC)cc3c12	3	10	7.5	13	2.2	-34	-71	-62	-53	-57
